Experimental data gathered from unrelated publications.
Compare with care: the assays were run in different laboratories.
Target: Dual specificity tyrosine-phosphorylation-regulated kinase 1A (DYRK1A, Homo sapiens, UniProt Q13627)

| SMILES | test | conditions | quantity | result |
| --- | --- | --- | --- | --- |
| CCOC(=O)c1c(NC(=O)CCC(=O)OC)sc2c1CCCC2 | enzyme activity, inhibitor, ADP detection | 10 µM | inhibition | 18.3% |
| CC(C)S(=O)(=O)c1ccc2nccc(Nc3ccc4sc(C5CCCC5)nc4c3)c2c1 | enzyme activity, inhibitor | 1 µM | activity vs control | 103% |
| CC#CC(=O)N1CCC[C@H]1c1nc(-c2ccc(C(=O)Nc3ccccn3)cc2)c2c(N)nccn12 | enzyme activity, inhibitor | 1 µM | inhibition | 3% |
| C1=C/COCc2cc(ccc2OCCN2CCCC2)Nc2nccc(n2)-c2cccc(c2)COC/1 | binding | 0.1 µM | remaining binding | 52% |
| CCCCC(=O)Nc1ccc(-c2ccc3ncn(CCC)c(=O)c3c2)cn1 | binding, competition with immobilised ligand | 0.5 µM | remaining binding | 81% |
| C[C@H]1CC[C@H](n2c3cnccc3c3cnc(Nc4ccc5c(n4)CCN(C(=O)CO)C5)nc32)CC1 | cell-free assay | 1 µM | remaining signal | 0% |
| O=[N+]1C=CC(=C2C=CN([O-])C=C2)C=C1 | enzyme activity, inhibitor, ADP detection | 10 µM | inhibition | 52.8% |
| CN1CCN(C(=O)c2ccc(NC(=O)Nc3ccc(N(C)c4ccnc(Nc5ccc(CS(C)(=O)=O)cc5)n4)cc3)cc2)CC1 | binding | 1 µM | remaining binding | 62% |
| COc1ccc2oc(-c3ccc4nc(N)oc4c3)c/c(=N\c3ccccc3NC(=O)CCN)c2c1 | binding, competition with immobilised ligand | 1 µM | remaining binding | 111% |
| c1cnc(-c2nnc3sc(C45CC6CC(CC(C6)C4)C5)nn23)cn1 | enzyme activity, inhibitor, ADP detection | 10 µM | inhibition | 8.44% |
| C=CC(=O)N1CCC([C@@H]2CCNc3c(C(N)=O)c(-c4ccc(Oc5ccccc5)cc4)nn32)CC1 | cell-free assay | 1 µM | inhibition | 3% |
| C=C(C)C1CCC(C)=C1COC(=O)c1cc([N+](=O)[O-])cc([N+](=O)[O-])c1 (stereo not shown) | enzyme activity, inhibitor, ADP detection | 10 µM | inhibition | 10.3% |
| CC(=O)ON=C1C=CC(=C(C#N)c2ccccc2)C=C1 | enzyme activity, inhibitor, ADP detection | 2 µM | activity vs control | 99% |
